Results on 37 sequences are retold here after the EternaBench riboswitch data.

This data set has as its system MS2 coat protein. The data set can be described thus: apparent Kd, MS2 coat protein; higher = weaker binding; RNA-MaP array; FMN 200 µM where present. The gist of the method: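 SNAP-549-labelled MS2 coat protein, doubled from 0.7 or 1.5 nM to 3 µM, was titrated over designs transcribed by stalled E. coli RNA polymerase on Illumina sequencing-chip clusters. Titrations were run without and then with constant ligand in 100 mM Tris-HCl pH 7.5, 80 mM KCl, 4 mM MgCl2, BSA, DTT, yeast tRNA and Tween-20. The apparent Kd is the median of filtered per-cluster fits to green signal normalised to red-channel RNA signal and control-cluster median Fmax.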

The mark [1] stands for this setting: designed as: OFF switch for flavin mononucleotide, no ligand.
The mark [2] stands for this setting: ligand present: flavin mononucleotide, designed as: OFF switch for flavin mononucleotide.
The mark [3] stands for this setting: designed as: ON switch for flavin mononucleotide, no ligand.
The mark [4] stands for this setting: ligand present: flavin mononucleotide, designed as: ON switch for flavin mononucleotide.

Take “ACAAGAUCAGGAUAUACAUGAGGAUCACCCAUGUUUAUCAAAAAAGGGCUUUCUUAAUGUAGAAGGGAUCUUGU”: the “apparent Kd” value was 0.0845 µM under setting [1] and 0.0641 µM under setting [2].

Turning to “AGUACUCAAAGAGUACCCAUACGGACAUGAGGAUCACCCAUGUAGGAUAUGCUACUCAAAGAGUAGUAGAAGGACAUAUUCCUC”, the “apparent Kd” value came out at 0.00952 µM under setting [1] and 0.0203 µM under setting [2].

On to “UUGUUUGUAGUGAGGAUAUCGUUGAGGAAGAGGAUCGAGAAGGCACAUGAGGAUCACCCAUGUUAGAUGUGGUU”, for which the “apparent Kd” value under setting [1] came out at 0.17 µM and the “apparent Kd” value under setting [2] was 0.198 µM.

With “AGACUGAAGCAAGGAUAUUGUAAGGUUAAUGUACAAGAAGGUGCUGUUUAUGUCUCUUAACAUGAGGAUCACCCAUGUUUUGGU”, the “apparent Kd” value under setting [3] came out at 0.0239 µM and the “apparent Kd” value under setting [4] was 0.0199 µM.

Take “UGGUACUAGGGAGGAUAUGGGAAGAUACAUGAGGAUCACCCAUGUUUAAGAAUGCCGAGAGGCAACUAGAAGGCCCUACUACCU”: the “apparent Kd” value is 0.294 µM under setting [3] and 0.0206 µM under setting [4].

Consider “GAGGACUGUAAAUAAGUAGAAAUACAUGAGGAUCACCCAUGUAAGGAUAUCGUCAGGAAUACUGACGAGAAGGUACAUCAGUCC”, for which the “apparent Kd” value runs as follows: under setting [1], 0.0145 µM; under setting [2], 0.0181 µM.

On to “GUCAGCUCAUGAGGAUAUACAACACUGCUUCGGCAGUGUAUUAAGAUCACAUGAGGAUCACCCAUGUAGAAGGCACGAGCUGAU”, for which the “apparent Kd” value came out at 0.0129 µM under setting [1] and 0.258 µM under setting [2].

With “CAGAGUAAAGGAUAUACAUGAGGAUCACCCAUGUUUAGACCGACGACACGUCCUAGUUGUAGAAGGUUAUUUUG”, the “apparent Kd” value by setting is: under setting [1], 0.0822 µM; under setting [2], 0.0687 µM.

Take “CAGGUAGACUGAGGAUAUACACUAAACAGCUAGUCUAUCUAGCUGGUCACAUGAGGAUCACCCAUGUAGAAGGCAGUCUGCCUG”: the “apparent Kd” value by setting is: under setting [1], 0.0178 µM; under setting [2], 0.0359 µM.

“UGUGUGUCAGGAUAUCGCGCGCGCGCGGAAAUGUGUGUGUGUGAGAAGGGACAUGAGGAUCACCCAUGUGCGCG”: the “apparent Kd” value amounted to 0.115 µM under setting [1] and 0.263 µM under setting [2].

With “AGUAGAUCAGGAUAUACAUAAAUGAUAAUUAUGUAACUUCUACAUGAGGAUCACCCAUGUAGAAGGGAUCUACA”, the “apparent Kd” value is, setting by setting: under setting [1], 0.0126 µM; under setting [2], 0.0131 µM.

Regarding “CUUUAGCUAGGAUAUACAUGAGGAUCACCCAUGUUAGCGGUCAAUUGGGCCGCGGGUUGUAGAAGGAGCAUUAA”, the “apparent Kd” value is, setting by setting: under setting [1], 0.0325 µM; under setting [2], 0.0534 µM.

Consider “UUAGCGUAAGUAAGGAUAUGCUGGUCGAAAGACCAGCAGAAGGUACAUGAGGAUCACCCAUGUUGAGUUGUUGC”, for which the “apparent Kd” value is, setting by setting: under setting [1], 0.02 µM; under setting [2], 0.0243 µM.

Take “GUUAAACAUGAGGAUCACCCAUGUCAAUGUAGUCGAGGAUAUGGGCAGCUGUGAGGCGUACUAGAAGGCGAAAAGG”: the “apparent Kd” value was 0.27 µM under setting [3] and 0.0575 µM under setting [4].

Regarding “AAGGAUAGAGGAUAUGCAUAGAUACAGAUUCAUGUAGAACUACAUGAGGAUCACCCAUGUAGAAGGCUAUCCUA”, the “apparent Kd” value is, setting by setting: under setting [1], 0.0186 µM; under setting [2], 0.0508 µM.

Consider “CCACGGUAUGUAGGAUAUGCAUAGCAUUGCUAUGCAGAAGGACAUGAGGAUCACCCAUGUAUGUAUUCCAUACUAAUCCCGUGC”, for which the “apparent Kd” value under setting [1] was 0.00642 µM and the “apparent Kd” value under setting [2] was 0.00637 µM.

In the case of “CUGAGGUCAGGAUAUGCAUGGCGGGACUUGCGUCGUGGCGUGCAGAAGGGACAUGAGGAUCACCCAUGUGGAGG”, the “apparent Kd” value by setting is: under setting [1], 0.147 µM; under setting [2], 0.206 µM.

On to “AUAUGAUAGAUAGGAUAUACUGAGGUUGAAUGGGUAGAAGGAUCGAUAGGGAAGAAUACAUGAGGAUCACCCAUGUUGUGGAUU”, for which the “apparent Kd” value under setting [3] worked out at 0.0769 µM and the “apparent Kd” value under setting [4] amounted to 0.0578 µM.

As for “UAAAAUCAUGUAGGAUAUGCGUGGCGAAGCUAUGCAGAAGGACAUGAGGAUCACCCAUGUCUUACCUAGCGUACUAGGUUAAAG”, the “apparent Kd” value under setting [1] worked out at 0.0197 µM and the “apparent Kd” value under setting [2] came out at 0.107 µM.

“GUGCAAUGAGGAUAUACGUUGGUGAACAUCUGUGUGCUCCUACAUGAGGAUCACCCAUGUAGAAGGCAUGUCAC”: the “apparent Kd” value is 0.0114 µM under setting [1] and 0.0171 µM under setting [2].

In the case of “CCUCGACAUGAGGAUCACCCAUGUCAGGAUAUUGUGUUUCGGGUUUUUUACCGUUAGGCAAGAAGGGAUGUGUG”, the “apparent Kd” value is, setting by setting: under setting [1], 0.0292 µM; under setting [2], 0.0402 µM.

On to “AUUUGCGAAUCAGGAUAUGGACCAGCACAUGAGGAUCACCCAUGUCUGCCGGCGAGCCGGCUAGGCCAGAAGGGAUGUGCUCAA”, for which the “apparent Kd” value reads like this: under setting [3], 0.087 µM; under setting [4], 0.0182 µM.

For the sequence “GCAUGCUCCGAGGAUAUCGAAGCUAAUUAUGCACGAGAAGGCGGAACAUGAGGAUCACCCAUGUGAUGCCUAAA”, the “apparent Kd” value under setting [2] was 0.0294 µM.

In the case of “ACAGAGGCUGACAUGAGGAUCACCCAUGUUAGAUUGUUAUGUCAGGAUAUUAUCUCGCAACGAGAUAAGAAGGGACCCUCUGUG”, the “apparent Kd” value stood at 0.0375 µM under setting [3] and 0.00798 µM under setting [4].

Regarding “AGUCGGAGCGGAGGAUAUACAUGAGGAUCACCCAUGUAAUAAAGUGAAGCCUGGAAACAGGCAAUGUAGAAGGCUGCUCCGACA”, the “apparent Kd” value under setting [1] amounted to 0.011 µM and the “apparent Kd” value under setting [2] came to 0.0748 µM.

As for “AUCAGCUUGACAGGAUAUACAUGUCAGCGAAAGCUGACAAUCUUAAUAACAUGAGGAUCACCCAUGUAGAAGGGUCGAGCUGAU”, the “apparent Kd” value worked out at 0.0181 µM under setting [1] and 0.0324 µM under setting [2].

“GUUUUUUUUAGUUCAUACUAUUUGAUAGAAGGUGAAAUAUAGACAUGAGGAUCACCCAUGUAAUUCAAGGAUAUGUAGUUACUC”: the “apparent Kd” value is 0.0406 µM under setting [3] and 0.0327 µM under setting [4].

On to “UUCCUCGUUGUGAGGAUAUCGUCCUCUUUUUGUUACGAGAAGGCACAUGAGGAUCACCCAUGUUUCUUGAUGUU”, for which the “apparent Kd” value was found to be 0.0167 µM under setting [1] and 0.0423 µM under setting [2].

With “UAGAUUAGAAGUUAACAUGAGGAUCACCCAUGUAUUGGAACAGAGGAUAUGCAUGUUUGAUAGUAGCAGAAGGCUGAAGGUGGA”, the “apparent Kd” value by setting is: under setting [3], 0.0981 µM; under setting [4], 0.104 µM.

Regarding “CCAGGCUUCGAGAAGGACAUGAGGAUCACCCAUGUGCGUGUGAAGCAGCCGUGAGGCUGCAUCAUGUAGGAUAUCGGAGUCUGU”, the “apparent Kd” value under setting [1] is 0.0722 µM and the “apparent Kd” value under setting [2] stood at 0.391 µM.

With “CCUGCACAUGAGGAUCACCCAUGUCAGGAUAUCUCGCCGCGAAGAGCAACACGGUAUUAGAGAAGGGACACGGG”, the “apparent Kd” value reads like this: under setting [1], 0.0281 µM; under setting [2], 0.0365 µM.

As for “AAAUCGGUAGAGGAUAUUGUACAGGAAACGGUGCGAGAAGGUUGCACAUGAGGAUCACCCAUGUUUAGUUGCGA”, the “apparent Kd” value is, setting by setting: under setting [1], 0.0349 µM; under setting [2], 0.034 µM.

Turning to “UCAUCAGCGGGCGGAUCGGUUGGACAUGAGGAUCACCCAUGUAGAAGGACCGGUGGAUUCCGGCGGUAGGAUAUACAUUUGGUG”, the “apparent Kd” value runs as follows: under setting [1], 0.0129 µM; under setting [2], 0.0274 µM.

As to “UGAGCCGGCACUGAGGAUAUUCAUAUUUAAACAUGAGGAUCACCCAUGUAGGCCAGAAGGCCUUGGGAGAAGGCAGGUCGGCUCU”, the “apparent Kd” value runs as follows: under setting [3], 0.399 µM; under setting [4], 0.0246 µM.

On to “UACGGACAUGAGGAUCACCCAUGUGAGGAUAUCGAUAACGAUAGCAUAAUAUAAUCGGCGAGAAGGCACAGCGU”, for which the “apparent Kd” value is 0.0327 µM under setting [1] and 0.0409 µM under setting [2].

For the sequence “AAAAAGGCAGGAUAUACAAAAAAAUUUUUAAAAAAAAAAAAACAUGAGGAUCACCCAUGUAGAAGGGCCAAAAA”, the “apparent Kd” value by setting is: under setting [1], 0.0542 µM; under setting [2], 0.0517 µM.

“UAAUCUCAGAUAGGAUAUAUAGGAUAAUUUAAGACCGAACAUGAGGAUCACCCAUGUGAUUAUUCGUAGAAGGAUCAAUGACCC”: the “apparent Kd” value is, setting by setting: under setting [3], 0.0783 µM; under setting [4], 0.0762 µM.
